Data taken from paper PMC8945107 (ACS Omega, 2022).

How the values were obtained:
NCI-H460 = experiment: MTT antiproliferative assay, NCI-H460; assay type: cell-based; settings: Homo sapiens, NCI-H460, 48 h, read-out: IC50 NCI-H460
Summary of the method: (§1)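 Cells in 96-well plates were preincubated 24 h, then exposed to test compound 48 h. MTT solution (5 mg/mL stock) was added for 4 h, medium removed, formazan dissolved in DMSO, plate shaken 1 min and absorbance read at 570 nm. Three independent experiments.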

[1] = system: human bronchial epithelioid cells (HBE); experiment: MTT antiproliferative / cell viability assay, HBE; assay type: cell-based; settings: 48 h, read-out: IC50 HBE
Summary of the method: as §1

PC-3 = experiment: MTT antiproliferative assay, PC-3; assay type: cell-based; settings: Homo sapiens, PC-3, 48 h, read-out: IC50 PC-3
Summary of the method: as §1

A549 cells [2] = experiment: Vacuolization, fluorescence inverted microscope; assay type: cell-based, human; settings: 10 mM NAC with 2 μM 5e; vacuolization 12 h, MTT 24 h
Summary of the method: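 A549 cells were given 2 μM test compound for 12, 24 or 36 h, or 1–4 μM for 24 h, and photographed on an inverted fluorescence microscope. For antioxidant co-treatment, 10 mM NAC was combined with 2 μM compound. Vacuolization was imaged at 12 h, and viability was measured by MTT at 24 h (absorbance 570 nm after DMSO solubilisation).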

A549 cells [3] = experiment: Detection of intracellular ROS; assay type: cell-based, human; settings: 10 mM NAC with 2 μM 5e, 12 h
Summary of the method: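 A549 cells in 6-well plates were pretreated with NAC for 2 h, then treated with test compound. Afterward they were stained with 10 μM DCFH-DA in FBS-free medium for 0.5 h in the incubator and washed twice with PBS. Cells were collected, resuspended in PBS and analysed by flow cytometry.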

Row | IC50 (NCI-H460) [nM] | IC50 (PC-3) [nM] | SMILES | IC50 [1] [nM] | effect of NAC on vacuolization and cell death induced by 5e (A549 cells [2]) | effect of NAC on ROS level induced by 5e (A549 cells [3])
1 | 3140 ± 570 | 1130 ± 200 | COc1cccc2c1C(=O)c1c(O)c3c(c(O)c1C2=O)C[C@@](O)(C(=O)CO)C[C@@H]3O[C@H]1C[C@H](N)[C@H](O)[C@H](C)O1 [DOX, Doxorubicin] | 2540 ± 160 | – | –
2 | – | – | CC(=O)N[C@@H](CS)C(=O)O [NAC, N-acetylcysteine] | – | could not remarkably suppress vacuolization and cell death | could inhibit the level of ROS
